Results from ChEMBL document CHEMBL1156563, “Synthesis and antiproliferative evaluation of amide-containing flavone and isoflavone derivatives” (Bioorg Med Chem, 2008).

Columns and labels:
[1] = tested on: MT2; test: Antiproliferative activity against human MT2 cells after 72 hrs by MTT assay; type: functional; details: MT2, 72 h
Outline: (§1)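 Cells were exposed to a range of concentrations for 72 h. Compounds came from 20 mM stocks in 100% DMSO. Cells were then given MEM with 0.4 mg/mL MTT for 2 h, and formazan was read at 570 nm. GI50 was taken from percentage conversion relative to mock-treated controls and reported as mean SD of three independent experiments.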

[2] = Antiproliferative activity against human NPC-TW01 cells after 72 hrs by MTT assay; type: functional; details: NPC-TW01, 72 h; outline: as §1
[3] = tested on: NCI-H661; test: Antiproliferative activity against human NCI-H661 cells after 72 hrs by MTT assay; type: functional; details: NCI-H661, 72 h; outline: as §1
[4] = Cell cycle arrest in human NPC-TW01 cells assessed as accumulation at sub-G1 phase at 6.0 uM after 72 hrs by flow cytometry; type: functional, cell-based
Outline: (§2)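 Exponentially growing cells were treated for 72 h. Controls received complete medium with 0.5% DMSO for 72 h. Cells were fixed, incubated with RNase and stained. DNA content was measured on a FACScan flow cytometer, and the percentage of cells in each cell-cycle phase was determined.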

[5] = Cell cycle arrest in human NPC-TW01 cells assessed as accumulation at G2/M phase at 6.0 uM after 72 hrs by flow cytometry; type: functional, cell-based; outline: as §2
[6] = Cell cycle arrest in human NPC-TW01 cells assessed as accumulation at G0/G1 phase at 6.0 uM after 72 hrs by flow cytometry; type: functional, cell-based; outline: as §2
[7] = Cell cycle arrest in human NPC-TW01 cells assessed as accumulation at S phase at 6.0 uM after 72 hrs by flow cytometry; type: functional, cell-based; outline: as §2

Row | GI50 [3] | Structure (SMILES) | GI50 [1] | GI50 [2] | Activity [4] | Activity [5] | Activity [6] | Activity [7]
1 | > 10 µM | O=C(COc1ccc2c(=O)c(-c3ccccc3)coc2c1)Nc1ccc(-c2ccccc2)cc1 | > 10 µM | 1.75 µM |  |  |  | 
2 | 5.5 µM | COc1ccc(NC(=O)COc2ccc3c(=O)cc(-c4ccccc4)oc3c2)cc1 | 6.7 µM | 5.97 µM |  |  |  | 
3 | 9.71 µM | O=C(COc1ccc2oc(-c3ccccc3)cc(=O)c2c1)Nc1ccc(-c2ccccc2)cc1 | > 10 µM | 0.64 µM |  |  |  | 
4 | 5.77 µM | O=C(COc1ccc2c(=O)cc(-c3ccccc3)oc2c1)Nc1ccc(F)cc1 | 6.41 µM | > 10 µM |  |  |  | 
5 | > 10 µM | O=C(COc1c(-c2ccccc2)oc2ccccc2c1=O)Nc1ccccc1 | 6.72 µM | > 10 µM |  |  |  | 
6 | > 10 µM | O=C(COc1c(-c2ccccc2)oc2ccccc2c1=O)Nc1ccc(-c2ccccc2)cc1 | > 10 µM | > 10 µM |  |  |  | 
7 | > 10 µM | O=C(COc1ccc2c(=O)c(-c3ccccc3)coc2c1)Nc1ccccc1 | > 10 µM | > 10 µM |  |  |  | 
8 | > 10 µM | O=C(COc1ccc2c(=O)c(-c3ccccc3)coc2c1)Nc1ccc(F)cc1 | 2.5 µM | 0.55 µM |  |  |  | 
9 |  | O=c1cc(-c2ccccc2)oc2ccc(OC/C(=N\O)c3ccc(F)cc3)cc12 |  |  | 1.7% | 42.8% | 22.3% | 33.2%
10 | 6.74 µM | COc1ccc(NC(=O)COc2c(-c3ccccc3)oc3ccccc3c2=O)cc1 | > 10 µM | 5.48 µM |  |  |  | 
11 | > 10 µM | O=C(COc1c(-c2ccccc2)oc2ccccc2c1=O)Nc1ccc(F)cc1 | > 10 µM | 9.5 µM |  |  |  | 
